For orientation: IC50 means the concentration needed to halve the response being measured. High values mean weaker potency, low ones greater potency. A word on the half-life: it is how long it takes for the measured level to halve.

Results on five molecules are retold here after PMC6396318 (Journal of the American Chemical Society, 2019).

Read-outs that look alike come from different tables or passages of the source. Marks after values point to notes of the source that are not given here.

Series [1] in a line: Indiscriminate thiol reactivity assay with cysteine. The series is classed as physicochemical. The note with it: for Cysteine adduct formation: incubated with cysteine for 23 h, LC–MS; for Cysteine adduct pH 5.5 / Cysteine adduct pH 7.5 / Cysteine adduct pH 8.0: 23 h incubation with 10 mM cysteine at 37 °C, LC–MS UV trace. The essentials:
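Test compound was incubated with 10 mM cysteine in buffer at pH 5.5, 7.5 or 8.0 for 23 h at 37 °C. Cysteine adduct formation was quantified from the LC–MS UV trace.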

The nature of series [2]: Indiscriminate thiol reactivity assay with GSH. The note with it: 23 h incubation with 5 mM GSH at 37 °C, LC–MS UV trace. It is filed as physicochemical. Summed up: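 Test compound was incubated with 5 mM GSH in buffer at 37 °C for 23 h. Adduct formation was quantified from the LC–MS UV trace.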
Series [3] concerns the target T1, hCatK (Homo sapiens, UniProt P43235).
T1 sequence (P43235 115-329): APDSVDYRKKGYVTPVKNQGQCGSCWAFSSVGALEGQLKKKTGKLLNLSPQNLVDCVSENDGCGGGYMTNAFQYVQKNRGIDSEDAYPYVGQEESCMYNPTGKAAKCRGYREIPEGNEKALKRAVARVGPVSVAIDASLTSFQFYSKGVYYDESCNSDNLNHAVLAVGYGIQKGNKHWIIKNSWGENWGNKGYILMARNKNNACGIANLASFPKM
The experiment in a line: In vitro inhibition assay, fluorogenic substrate. The series is classed as biochemical. Summed up: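 Fluorogenic substrate was then added and proteolytic activity read. Values are mean ± SD of one representative experiment measured in triplicate. Selectivity was taken from IC50 values across these proteases.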

The target in series [4] is T1, hCatK. As to the kind of experiment: Kinetic evaluation of covalent inhibitors. It is filed as biochemical. Summed up: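 Recombinant hCatK (100 pM) was used with 4 μM Z-FR-AMC at 26 °C. The reaction was started by adding enzyme to substrate plus test compound. Progress curves of substrate hydrolysis were fitted to derive kinetic constants. Values are mean ± SD of one representative experiment measured in triplicate.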

In series [5] the target is T1, hCatK. The experiment in a line: Reversibility of inhibition. It is filed as biochemical. The note with it: 300-fold dilution into Z-FR-AMC. Summed up: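 Jump dilution: recombinant hCatK was preincubated with test compound at high concentration to fully occupy the active site. The mixture was then diluted 300-fold into Z-FR-AMC solution. Progress curves of hCatK activity were recorded to detect recovery of substrate hydrolysis. E-64 served as control.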

In series [6] the test system is human osteoclasts (OCs). As to the kind of experiment: Bone resorption by osteoclasts cultured on cortical bone slices. It is filed as cell-based. The essentials:
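Human CD14+ monocytes were seeded on bone slices, with M-CSF added on day 0 and RANKL on day 3 to drive osteoclast maturation. Medium containing test compound or DMSO was refreshed on days 7, 10, 13 and 16. On day 21 the cells were washed off and lysed. Resorption pits (trenches vs pits) were stained with Coomassie Brilliant Blue, and total resorption area was quantified.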

In series [7] the target is T2, CatK (Homo sapiens, UniProt P43235).
T2 sequence (P43235 115-329): T1 sequence (P43235 115-329)
The experiment in a line: Cathepsin K activity in osteoclast lysates. The series is classed as cell-based. The settings on record: lysates treated with BMV109; increase with ODN ascribed to displacement by probe.

For series [8], the system named is human osteoclasts (OCs). As to the kind of experiment: TRAcP staining and counting of mature OCs on plastic. The settings on record: highest concentrations. The series is classed as cell-based.
For series [9] the following is noted: cited from earlier work.
Series [10] concerns rodentCatK. The note with it: mice and rats; cited from earlier work.
The conditions of series [11]: cited from earlier work. This is another data set of the same source.
Series [12] has as its system CatK. The note with it: 100 nM; cited from earlier work.
Setting [13] is: 100 pM hCatK, 4 μM Z-FR-AMC, 26 °C, reversible covalent.

For `CC(C)(F)C[C@H](N[C@@H](c1ccc(-c2ccc(S(C)(=O)=O)cc2)cc1)C(F)(F)F)C(=O)NC1(C#N)CC1` [ODN, odanacatib], in series [1], the “Cysteine adduct formation” value was “adduct formation that increases upon increasing the pH of the buffer”, the “Cysteine adduct pH 5.5” value is on record as <1%, the “Cysteine adduct pH 7.5” value came out at 17% and the “Cysteine adduct pH 8.0” value stood at 48%. The “GSH adduct pH 7.5” value in series [2] is listed as 0%^b. Further, the IC50 in series [3] is < 1 nM. Also, the “Selectivity for CatK over related human cathepsins” value in series [3] (from IC50 values of Table 2) is recorded as “selective for hCatK”. This molecule registered a Ki in series [4] of 3.8 ± 2.7 nM. In [4] (setting [13]), the “k5 (rate of covalent bond formation)” value is 0.12 ± 0.026 min⁻¹ and the “k6 (rate of covalent bond dissociation)” value is 0.033 ± 0.0077 min⁻¹. Further, the “Reversibility of hCatK inhibition” value in [5] was “(fast) reversible inhibitor”. Moreover, the “Bone resorption morphology at 3 nM” value in series [6] (3 nM, 21 days culture, Coomassie staining) is “deep trenches”. For the same molecule, the “Bone resorption morphology at 15 nM” value in series [6] (15 nM, 21 days culture, Coomassie staining) is recorded as “shallow pits”. Besides, the “Effective dose / concentrations inhibiting bone resorption” value in [6] (21 days culture on bone slices) was “around 15 nM”. Further, the “Mature CatK activity in OC lysates (BMV109 labeling)” value in series [7] is “strong increase of mature CatK activity”. In addition, in [8], the “Number of OCs cultured on plastic” value is recorded as “increase in the number of OCs”. For the same molecule, in series [9], the half-life is 66 to 93 h. The “Reduction of apparent potency on rodentCatK compared to humanCatK” value in [10] is listed as “up to 182 fold”. Moreover, the “Side effects in phase III clinical trials” value in series [11] is “increased stroke risks and cardiovascular events”. In [12], the “CatK expression upon ODN treatment” value was “significant increase in CatK expression” and the “Number of OCs upon ODN treatment” value is listed as “without an increase in the number of OCs”.

As to `CN(C)C/C=C/C(=O)Nc1cc2c(Nc3ccc(F)c(Cl)c3)ncnc2cc1O[C@H]1CCOC1` [Afatinib], in series [1], the “Cysteine adduct formation” value is on record as “adduct formation that increases upon increasing the pH of the buffer”, the “Cysteine adduct pH 5.5” value was determined as 92%, the “Cysteine adduct pH 7.5” value came to 98% and the “Cysteine adduct pH 8.0” value is listed as 95%. Moreover, the “GSH adduct pH 7.5” value in series [2] is recorded as 94%.

As for `C=CC(=O)N1CCC[C@@H](n2nc(-c3ccc(Oc4ccccc4)cc3)c3c(N)ncnc32)C1` [Ibrutinib], in series [1], the “Cysteine adduct formation” value is on record as “adduct formation that increases upon increasing the pH of the buffer”, the “Cysteine adduct pH 5.5” value amounted to 9%, the “Cysteine adduct pH 7.5” value is on record as 99% and the “Cysteine adduct pH 8.0” value is given as 96%. In addition, the “GSH adduct pH 7.5” value in series [2] was 91%.

Turning to `CC(C)C[C@H](NC(=O)[C@H]1O[C@@H]1C(=O)O)C(=O)NCCCCN=C(N)N` [Compound E-64, E-64], in series [1], the “Cysteine adduct formation” value is on record as “adduct formation that increases upon increasing the pH of the buffer”, the “Cysteine adduct pH 5.5” value is <1%, the “Cysteine adduct pH 7.5” value is 68% and the “Cysteine adduct pH 8.0” value came to 79%. Further, in [2], the “GSH adduct pH 7.5” value came to 64%. Also, the Ki in [4] (100 pM hCatK, 4 μM Z-FR-AMC, 26 °C, irreversible covalent, mean ± SD) is 11 ± 1.6 nM.

Turning to `CC#CC(=O)N1CCC[C@H]1c1nc(-c2ccc(C(=O)Nc3ccccn3)cc2)c2c(N)nccn12` [Acalabrutinib], in series [1], the “Cysteine adduct formation” value is on record as “observed”, the “Cysteine adduct pH 5.5” value is on record as 19%, the “Cysteine adduct pH 7.5” value stood at 98% and the “Cysteine adduct pH 8.0” value worked out at 97%. Besides, the “GSH adduct pH 7.5” value in series [2] stood at 95%.
